# In ChEMBL document CHEMBL1781977, “Design and synthesis of 3,5-diarylisoxazole derivatives as novel class of anti-hyperglycemic and lipid lowering agents” (Bioorg Med Chem, 2009):
# Activity calls are given as the source filed them. The rule behind the calls is not given here.
# How the values were obtained:
# [1] = target: T1, Tyrosine-protein phosphatase non-receptor type 1 (Homo sapiens, UniProt P18031); test: Inhibition of protein tyrosine phosphatase-1B at 10 uM incubated for 10 mins using pNPP substrate in presence of 0.01% Triton X-100 by modified Goldstein method
# T1 sequence (P18031 whole entry): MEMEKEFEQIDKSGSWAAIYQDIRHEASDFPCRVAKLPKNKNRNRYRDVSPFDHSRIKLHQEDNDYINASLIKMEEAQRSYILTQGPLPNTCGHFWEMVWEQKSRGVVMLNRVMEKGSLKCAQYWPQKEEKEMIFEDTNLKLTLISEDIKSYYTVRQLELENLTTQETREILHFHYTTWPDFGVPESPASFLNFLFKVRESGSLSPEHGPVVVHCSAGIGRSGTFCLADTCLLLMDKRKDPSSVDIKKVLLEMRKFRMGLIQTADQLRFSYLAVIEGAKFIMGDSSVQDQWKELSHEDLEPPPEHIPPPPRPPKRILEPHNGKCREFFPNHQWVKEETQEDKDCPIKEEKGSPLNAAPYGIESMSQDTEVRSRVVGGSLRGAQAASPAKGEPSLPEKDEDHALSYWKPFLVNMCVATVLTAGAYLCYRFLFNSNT
# Summary of the method: (§1)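 PTP-1B: compound preincubated 10 min with enzyme, with or without 0.01% Triton X-100. Then 10 mM pNPP in 50 mM HEPES pH 7.0 with 1 mM DTT and 2 mM EDTA, 30 min at 37 °C. Stopped with 0.1 N NaOH; absorbance read at 410 nm. p-Nitrophenolate calculated using ε 1.78 × 10⁴ M⁻¹cm⁻¹. Sodium orthovanadate used as reference.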
# Rattus norvegicus [2] = test: Antihyperglycemic activity against sucrose challenged streptozotocin-induced diabetic Sprague-Dawley albino rat assessed as reduction in blood glucose level at 100 mg/kg, po administered 30 mins before sucrose challenge; format: functional
# Summary of the method: (§2)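 Male Sprague Dawley rats, 160 ± 20 g, fasted overnight, given streptozotocin 60 mg/kg ip in 100 mM citrate pH 4.5. Rats with glucose 144–270 mg/dl at 48 h count as diabetic, 5–6 per group. Dosed 100 mg/kg orally in 1.0% gum acacia. Sucrose 2.5 g/kg given 30 min later. Glucose read at 30–300 min and 24 h. Non-responders excluded.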
# Rattus norvegicus [3] = test: Antihyperglycemic activity against sucrose challenged streptozotocin-induced diabetic Sprague-Dawley albino rat assessed as reduction in blood glucose level at 7.5 mg/kg, po administered 30 mins before sucrose challenge; format: functional
# Summary of the method: (§3)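 Streptozotocin-diabetic Sprague Dawley rats: streptozotocin 60 mg/kg ip in citrate pH 4.5; rats at 144–270 mg/dl after 48 h used. Oral doses of 7.5–100 mg/kg in 1.0% gum acacia, then sucrose 2.5 g/kg. Glucose measured at 30, 60, 90, 120, 180, 240, 300 and 1440 min. ED50 taken from dose response. Mean ± SD, n = 5; Dunnett's test.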
# [4] = target: Dipeptidyl peptidase 4 (Homo sapiens) (UniProt P27487); test: Inhibition of DPP4 assessed as rate of substrate cleavage using Gly-Pro-AMC substrate by spectrofluorometry
# Sequence of Dipeptidyl peptidase 4 (Homo sapiens) (P27487 whole entry, looked up): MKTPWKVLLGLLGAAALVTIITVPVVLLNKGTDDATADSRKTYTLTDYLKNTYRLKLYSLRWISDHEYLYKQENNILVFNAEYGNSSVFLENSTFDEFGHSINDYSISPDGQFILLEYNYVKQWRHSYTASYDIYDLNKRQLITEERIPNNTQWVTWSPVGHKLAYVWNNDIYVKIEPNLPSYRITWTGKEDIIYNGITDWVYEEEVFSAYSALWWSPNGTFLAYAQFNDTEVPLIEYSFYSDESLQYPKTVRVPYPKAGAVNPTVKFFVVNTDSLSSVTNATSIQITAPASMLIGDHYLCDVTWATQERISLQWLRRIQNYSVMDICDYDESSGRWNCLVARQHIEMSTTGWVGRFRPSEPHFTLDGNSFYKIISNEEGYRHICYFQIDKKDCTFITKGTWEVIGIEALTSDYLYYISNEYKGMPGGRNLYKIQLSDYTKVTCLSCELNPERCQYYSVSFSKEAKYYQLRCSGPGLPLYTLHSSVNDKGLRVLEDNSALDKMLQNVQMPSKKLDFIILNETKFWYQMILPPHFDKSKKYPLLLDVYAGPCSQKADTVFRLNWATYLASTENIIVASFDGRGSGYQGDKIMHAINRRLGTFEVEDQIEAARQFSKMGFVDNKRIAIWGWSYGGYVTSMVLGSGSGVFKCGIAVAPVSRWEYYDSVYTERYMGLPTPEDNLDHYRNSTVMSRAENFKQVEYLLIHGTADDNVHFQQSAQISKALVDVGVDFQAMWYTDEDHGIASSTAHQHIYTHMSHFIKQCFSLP
# Summary of the method: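 DPP-IV activity read by fluorescence at 37 °C, excitation 355 nm and emission 460 nm. Initial rate calculated over the first 15 min as increase in fluorescence intensity.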
# Mus musculus [5] = test: Antihyperglycemic activity in C57BL/Ks db/db mouse assessed as reduction in blood glucose level at 100 mg/kg, po measured 6 days post dose by postprandial glucose tolerance test; format: functional; conditions: 144 h
# Summary of the method: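 C57BL/KsBom-db mice, 12–18 weeks, 40–50 g, 5 male and 5 female, at 23 °C with 12/12 h light cycle. Treated orally at 100 mg/kg, vehicle 1.0% gum acacia. Day 6 postprandial test: glucose at −0.5 h and 0 h, then at 1, 2, 3, 4 and 6 h after dosing.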
# [6] = target: T1, Tyrosine-protein phosphatase non-receptor type 1; test: Inhibition of protein tyrosine phosphatase-1B at 10 uM incubated for 10 mins using pNPP substrate in absence of Triton X-100 by modified Goldstein method; summary of the method: as §1
# Mus musculus [7] = test: Antidyslipidemic activity in C57BL/Ks db/db mouse assessed as reduction in plasma triglyceride level at 100 mg/kg, po; format: functional
# Summary of the method: (§4)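 db/db mice (C57BL/KsBom, 12–18 weeks, 5 male and 5 female) dosed orally at 100 mg/kg in 1.0% gum acacia. Blood collected on day 8 for serum lipids. Mean ± SD, n = 5, against vehicle-treated db/db controls; Dunnett's test.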
# Rattus norvegicus [8] = test: Antihyperglycemic activity against sucrose challenged streptozotocin-induced diabetic Sprague-Dawley albino rat assessed as reduction in blood glucose level at 50 mg/kg, po administered 30 mins before sucrose challenge; format: functional; summary of the method: as §3
# [9] = target: T2, Peroxisome proliferator-activated receptor gamma (Homo sapiens) (UniProt P37231); test: Activation of PPARgamma by receptor transactivation assay
# T2 sequence (whole entry): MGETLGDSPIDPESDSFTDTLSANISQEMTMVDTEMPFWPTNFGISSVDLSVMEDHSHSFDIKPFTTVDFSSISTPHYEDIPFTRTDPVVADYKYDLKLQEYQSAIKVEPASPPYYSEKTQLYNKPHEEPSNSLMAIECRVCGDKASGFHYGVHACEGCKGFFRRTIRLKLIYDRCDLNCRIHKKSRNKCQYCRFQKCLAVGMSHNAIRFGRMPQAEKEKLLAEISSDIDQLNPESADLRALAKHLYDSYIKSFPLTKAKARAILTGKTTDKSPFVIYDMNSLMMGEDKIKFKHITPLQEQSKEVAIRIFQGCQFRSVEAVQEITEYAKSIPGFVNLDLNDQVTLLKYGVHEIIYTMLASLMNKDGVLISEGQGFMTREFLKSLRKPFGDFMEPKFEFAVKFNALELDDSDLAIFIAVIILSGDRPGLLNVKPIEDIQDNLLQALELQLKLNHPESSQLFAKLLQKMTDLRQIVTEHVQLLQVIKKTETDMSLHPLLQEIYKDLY
# Mus musculus [10] = test: Antidyslipidemic activity in C57BL/Ks db/db mouse assessed as plasma HDL-cholesterol level at 100 mg/kg, po; format: functional; summary of the method: as §4
# Rattus norvegicus [11] = test: Antihyperglycemic activity against sucrose challenged streptozotocin-induced diabetic Sprague-Dawley albino rat assessed as reduction in blood glucose level at 25 mg/kg, po administered 30 mins before sucrose challenge; format: functional; summary of the method: as §3
# Mus musculus [12] = organism: Mus musculus; test: Antihyperglycemic activity in C57BL/Ks db/db mouse assessed as reduction in blood glucose level measured after 3 days relative to control; format: functional
# Rattus norvegicus [13] = test: Antihyperglycemic activity in Charles Foster/Wistar albino rat assessed as reduction in blood glucose level at 100 mg/kg, po administered 30 mins before sucrose challenge; format: functional
# Summary of the method: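 Male Charles Foster/Wistar rats, 160 ± 20 g, fasted 16 h; animals with glucose 60–80 mg/dl used, 5–6 per group. Given 100 mg/kg orally as suspension in 1.0% gum acacia (controls vehicle alone). Sucrose 10.0 g/kg orally 30 min later. Glucometer readings at 30, 60, 90, 120 min. Percent activity derived from AUC of treated versus control groups.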
# Rattus norvegicus [14] = test: Antihyperglycemic activity against sucrose challenged streptozotocin-induced diabetic Sprague-Dawley albino rat assessed as reduction in blood glucose level at 100 mg/kg, po administered 30 mins before sucrose challenge measured after 5 hrs; format: functional; summary of the method: as §2
# Rattus norvegicus [15] = test: Antihyperglycemic activity against sucrose challenged streptozotocin-induced diabetic Sprague-Dawley albino rat assessed as reduction in blood glucose level at 100 mg/kg, po administered 30 mins before sucrose challenge measured after 24 hrs; format: functional; summary of the method: as §2
# Rattus norvegicus [16] = test: Antihyperglycemic activity against sucrose challenged streptozotocin-induced diabetic Sprague-Dawley albino rat assessed as reduction in blood glucose level at 15 mg/kg, po administered 30 mins before sucrose challenge; format: functional; summary of the method: as §3
# [17] = target: T3, Tyrosine-protein phosphatase non-receptor type 1 (Homo sapiens) (UniProt P18031); test: Inhibition of protein tyrosine phosphatase-1B at 10 uM incubated for 10 mins using pNPP substrate by modified Goldstein method; summary of the method: as §1
# T3 sequence (whole entry): T1 sequence (P18031 whole entry)
# Mus musculus [18] = test: Antihyperglycemic activity in C57BL/Ks db/db mouse assessed as reduction in blood glucose level at 100 mg/kg, po measured 10 days post dose by postprandial glucose tolerance test; format: functional; conditions: 240 h, in the assay text read “oral glucose tolerance test” for “postprandial glucose tolerance test”
# Summary of the method: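 db/db mice (C57BL/KsBom, 12–18 weeks, 40–50 g) given 100 mg/kg orally, vehicle 1.0% gum acacia. Day 10 OGTT after overnight fast: glucose at −30 min and drug given, then glucose at 0 min. Glucose 3 g/kg given, with readings at 30, 60, 90 and 120 min.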
# Rattus norvegicus [19] = test: Antihyperglycemic activity against sucrose challenged streptozotocin-induced diabetic Sprague-Dawley albino rat assessed as reduction in blood glucose level administered orally 30 mins before sucrose challenge; format: functional; conditions: po; summary of the method: as §3
# Mus musculus [20] = test: Antidyslipidemic activity in C57BL/Ks db/db mouse assessed as reduction in plasma cholesterol level at 100 mg/kg, po; format: functional; summary of the method: as §4
SMILES,IC50 [1],inhibition in vivo at 100 mg/kg (Rattus norvegicus [2]),inhibition in vivo at 7.5 mg/kg (Rattus norvegicus [3]),inhibition [4],inhibition in vivo at 100 mg/kg (Mus musculus [5]),IC50 [6],inhibition in vivo at 100 mg/kg (Mus musculus [7]),inhibition in vivo at 50 mg/kg (Rattus norvegicus [8]),Activity [9],Activity (Mus musculus [10]),inhibition in vivo at 25 mg/kg (Rattus norvegicus [11]),inhibition (INH) (Mus musculus [12]),inhibition in vivo at 100 mg/kg (Rattus norvegicus [13]),inhibition in vivo at 100 mg/kg (Rattus norvegicus [14]),inhibition in vivo at 100 mg/kg (Rattus norvegicus [15]),inhibition in vivo at 15 mg/kg (Rattus norvegicus [16]),inhibition [17],inhibition in vivo at 100 mg/kg (Mus musculus [18]),ED50 (Rattus norvegicus [19]),inhibition in vivo at 100 mg/kg (Mus musculus [20])
COc1ccc(-c2cc(-c3ccccc3)no2)c(OCCN2CCCCC2)c1,9 µM,20.7%,9.8%,inactive,17.4%,8.8 µM,-7.5%,16.7%,inactive,1.3%,14%,18.5%,27.6%,17.6%,18.7%,12.6%,76.3%,16.1%,64.5 mg/kg,-12.2%
COc1ccc(-c2cc(-c3ccccc3)no2)c(OCCN2CCCC2)c1,1.51 µM,27.7%,11.5%,inactive,21.4%,1.5 µM,-10.5%,18.5%,,3%,15.2%,22.8%,36.9%,27.7%,28.7%,13.7%,99.2%,21.6%,54.8 mg/kg,-17.6%
